Reference: ChEMBL document CHEMBL1212730, “Augmented photoswitching modulates immune signaling” (Nat Chem Biol, 2009)
One block for each compound: values may come before it. Calls of active or inactive are those of the source. The rule behind the calls is not given here.

Assays:
[1] = molecular target: T1, Peptidyl-prolyl cis-trans isomerase A (Homo sapiens, UniProt P62937); test: Binding affinity to cyclophilin 18 assessed as reduction in calcineurin activity by protease coupled assay
In short: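 Cyp18 PPIase activity measured by a chymotrypsin-coupled protease assay with Suc-Ala-Phe-Pro-Phe-NH-Np as substrate at 7 °C. Cyp18 was 2.5 nM. Compound was tested non-irradiated, irradiated at 740 nm for 45 min, or irradiated and then kept dark overnight, with DMSO as control. Data are means ± s.d.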
Target sequence in this assay (P62937 whole entry): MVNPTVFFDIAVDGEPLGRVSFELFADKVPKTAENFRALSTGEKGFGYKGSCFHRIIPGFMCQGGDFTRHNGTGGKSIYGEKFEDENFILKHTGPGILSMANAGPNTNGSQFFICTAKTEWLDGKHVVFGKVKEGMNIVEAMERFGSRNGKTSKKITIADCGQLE

[2] = molecular target: T1, Peptidyl-prolyl cis-trans isomerase A; conditions: 200 nM
Target sequence in this assay (P62937 whole entry, looked up): as the sequence (P62937 whole entry) above

[3] = molecular target: T1, Peptidyl-prolyl cis-trans isomerase A; test: Inhibition of PPIase activity of cyclophilin 18 by protease coupled assay
Target sequence in this assay (P62937 whole entry): as above

PBMC [4] = test: Immunosuppressive activity in streptavidin-stimulated human PBMC assessed as decrease in PMA/ionomycin-induced IL-2 production measured at 4 hrs interval by flow cytometry; assay type: functional, cell-based
PBMC [5] = test: Immunosuppressive activity in human PBMC assessed as decrease in PMA/ionomycin-induced IL-2 production measured at 4 hrs interval by flow cytometry; assay type: functional, cell-based
PBMC [6] = test: Immunosuppressive activity in human PBMC assessed as decrease in PMA/ionomycin-induced IL-2 production measured at 4 hrs interval post irradiation of 45 mins with 740 nm light by flow cytometry; assay type: functional, cell-based
[7] = molecular target: T2, Protein phosphatase 3 catalytic subunit alpha (Homo sapiens, UniProt Q08209); test: Inhibition of calcineurin-mediated streptavidin-coupled NFAT activation in human Jurkat cells by luciferase reporter gene assay; assay type: cell-based
In short: (§1)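 Cells were pretreated with non-irradiated compound, then either kept dark or irradiated at 740 nm for 1 h before PMA/ionomycin stimulation. Luciferase was read in lysed cells. Data are means ± s.d.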

[8] = molecular target: T2, Protein phosphatase 3 catalytic subunit alpha; test: Inhibition of calcineurin-mediated streptavidin-coupled NFAT activation in human Jurkat cells measured after 45 min of irradiation with 740 nm light by luciferase reporter gene assay; assay type: cell-based
[9] = molecular target: T2, Protein phosphatase 3 catalytic subunit alpha; test: Inhibition of calcineurin-mediated NFAT activation in human Jurkat cells by luciferase reporter gene assay; assay type: cell-based; in short: as §1
[10] = molecular target: T2, Protein phosphatase 3 catalytic subunit alpha; test: Inhibition of calcineurin-mediated NFAT activation in human Jurkat cells measured after 45 min of irradiation with 740 nm light by luciferase reporter gene assay; assay type: cell-based
PBMC [11] = test: Immunosuppressive activity in streptavidin-stimulated human PBMC assessed as decrease in PMA/ionomycin-induced IL-2 production measured at 4 hrs interval post irradiation of 45 mins with 740 nm light by flow cytometry; assay type: functional, cell-based
[12] = molecular target: T1, Peptidyl-prolyl cis-trans isomerase A; test: Binding affinity to cyclophilin 18 by protease coupled assay
Target sequence in this assay (P62937 whole entry): as above

[13] = molecular target: T1, Peptidyl-prolyl cis-trans isomerase A; test: Binding affinity to streptavidin-coupled biotin-labeled cyclophilin 18 assessed as reduction in [33P] phosphatase activity of calcineurin by protease coupled assay
Target sequence in this assay (P62937 whole entry): as above

[14] = molecular target: T1, Peptidyl-prolyl cis-trans isomerase A; conditions: Blood, 50 to 200 nM
Target sequence in this assay (P62937 whole entry, looked up): as the sequence (P62937 whole entry) above

[15] = molecular target: T1, Peptidyl-prolyl cis-trans isomerase A; conditions: 10 uM
Target sequence in this assay (P62937 whole entry, looked up): as the sequence (P62937 whole entry) above

[16] = molecular target: T1, Peptidyl-prolyl cis-trans isomerase A; conditions: Blood, Lysate, 50 to 200 nM
Target sequence in this assay (P62937 whole entry, looked up): as the sequence (P62937 whole entry) above

[17] = molecular target: T1, Peptidyl-prolyl cis-trans isomerase A; conditions: Blood, 50 to 200 nM; remark: listed apart in the source
Target sequence in this assay (P62937 whole entry, looked up): as the sequence (P62937 whole entry) above

[18] = molecular target: T1, Peptidyl-prolyl cis-trans isomerase A; test: Binding affinity to cyclophilin 18 assessed as reduction in [33P]phosphatase activity of calcineurin by protease coupled assay
In short: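 Calcineurin phosphatase activity measured at 30 °C with 33P-labeled phosphocasein. CaN was 3.5 nM, with Cyp18 at the desired concentrations and 10 µM compound, either irradiated at 740 nm for 45 min or non-irradiated, with or without streptavidin. The inhibitor concentration refers to the Cyp18–compound complex. Data are means ± s.d.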
Target sequence in this assay (P62937 whole entry): as above

SMILES: C/C=C/C[C@@H](C)[C@@H](O)[C@H]1C(=O)N[C@@H](CC)C(=O)N(C)CC(=O)N(C)[C@@H](CC(C)C)C(=O)N[C@@H](C(C)C)C(=O)N(C)[C@@H](CC(C)C)C(=O)N[C@@H](C)C(=O)N[C@H](COCC(=O)Nc2ccc(/N=N\c3ccc(NC(=O)COC[C@H]4NC(=O)[C@H](C)NC(=O)[C@H](CC(C)C)N(C)C(=O)[C@H](C(C)C)NC(=O)[C@H](CC(C)C)N(C)C(=O)CN(C)C(=O)[C@H](CC)NC(=O)[C@H]([C@H](O)[C@H](C)C/C=C/C)N(C)C(=O)[C@H](C(C)C)N(C)C(=O)[C@H](CC(C)C)N(C)C(=O)[C@H](CC(C)C)N(C)C4=O)cc3)cc2)C(=O)N(C)[C@@H](CC(C)C)C(=O)N(C)[C@@H](CC(C)C)C(=O)N(C)[C@@H](C(C)C)C(=O)N1C
IC50 [1]: 266 nM
inhibition [2]: Active
IC50 [3]: 30 nM

SMILES: C/C=C/C[C@@H](C)[C@@H](O)[C@H]1C(=O)N[C@@H](CC)C(=O)N(C)CC(=O)N(C)[C@@H](CC(C)C)C(=O)N[C@@H](C(C)C)C(=O)N(C)[C@@H](CC(C)C)C(=O)N[C@@H](C)C(=O)N[C@H](COCC(=O)Nc2ccc(N=Nc3ccc(NC(=O)CCCC[C@@H]4SC[C@@H]5NC(=O)N[C@@H]54)cc3)cc2)C(=O)N(C)[C@@H](CC(C)C)C(=O)N(C)[C@@H](CC(C)C)C(=O)N(C)[C@@H](C(C)C)C(=O)N1C
Activity (PBMC [4]): inactive
Activity (PBMC [5]): Active
Activity (PBMC [6]): Active
IC50 [7]: 16400 nM
IC50 [8]: 1400 nM
IC50 [9]: 135 nM
IC50 [10]: 89 nM
Activity (PBMC [11]): Active

IC50 [9]: 75 nM
IC50 [10]: 49 nM
SMILES: C/C=C/C[C@@H](C)[C@@H](O)[C@H]1C(=O)N[C@@H](CC)C(=O)N(C)CC(=O)N(C)[C@@H](CC(C)C)C(=O)N[C@@H](C(C)C)C(=O)N(C)[C@@H](CC(C)C)C(=O)N[C@@H](C)C(=O)N[C@H](COCC(=O)Nc2ccc(N=Nc3ccccc3)cc2)C(=O)N(C)[C@@H](CC(C)C)C(=O)N(C)[C@@H](CC(C)C)C(=O)N(C)[C@@H](C(C)C)C(=O)N1C

IC50 [12]: 147 nM
IC50 [3]: 2.79 nM
SMILES: C/C=C/C[C@@H](C)[C@@H](O)[C@H]1C(=O)N[C@@H](CC)C(=O)N(C)CC(=O)N(C)[C@@H](CC(C)C)C(=O)N[C@@H](C(C)C)C(=O)N(C)[C@@H](CC(C)C)C(=O)N[C@@H](C)C(=O)N[C@H](COCC(=O)Nc2ccc(/N=N\c3ccccc3)cc2)C(=O)N(C)[C@@H](CC(C)C)C(=O)N(C)[C@@H](CC(C)C)C(=O)N(C)[C@@H](C(C)C)C(=O)N1C

IC50 [13]: 227 nM
IC50 [3]: 4.75 nM
SMILES: C/C=C/C[C@@H](C)[C@@H](O)[C@H]1C(=O)N[C@@H](CC)C(=O)N(C)CC(=O)N(C)[C@@H](CC(C)C)C(=O)N[C@@H](C(C)C)C(=O)N(C)[C@@H](CC(C)C)C(=O)N[C@@H](C)C(=O)N[C@H](COCC(=O)Nc2ccc(/N=N/c3ccccc3)cc2)C(=O)N(C)[C@@H](CC(C)C)C(=O)N(C)[C@@H](CC(C)C)C(=O)N(C)[C@@H](C(C)C)C(=O)N1C

SMILES: C/C=C/C[C@@H](C)[C@@H](O)[C@H]1C(=O)N[C@@H](CC)C(=O)N(C)CC(=O)N(C)[C@@H](CC(C)C)C(=O)N[C@@H](C(C)C)C(=O)N(C)[C@@H](CC(C)C)C(=O)N[C@@H](C)C(=O)N[C@H](COCC(=O)Nc2ccc(/N=N/c3ccc(NC(=O)CCCC[C@@H]4SC[C@@H]5NC(=O)N[C@@H]54)cc3)cc2)C(=O)N(C)[C@@H](CC(C)C)C(=O)N(C)[C@@H](CC(C)C)C(=O)N(C)[C@@H](C(C)C)C(=O)N1C
inhibition [14]: Active
inhibition [15]: 30%
inhibition [16]: Active
inhibition [17]: Active

SMILES: C/C=C/C[C@@H](C)[C@@H](O)[C@H]1C(=O)N[C@@H](CC)C(=O)N(C)CC(=O)N(C)[C@@H](CC(C)C)C(=O)N[C@@H](C(C)C)C(=O)N(C)[C@@H](CC(C)C)C(=O)N[C@@H](C)C(=O)N[C@H](COCC(=O)Nc2ccc(/N=N/c3ccc(NC(=O)COC[C@H]4NC(=O)[C@H](C)NC(=O)[C@H](CC(C)C)N(C)C(=O)[C@H](C(C)C)NC(=O)[C@H](CC(C)C)N(C)C(=O)CN(C)C(=O)[C@H](CC)NC(=O)[C@H]([C@H](O)[C@H](C)C/C=C/C)N(C)C(=O)[C@H](C(C)C)N(C)C(=O)[C@H](CC(C)C)N(C)C(=O)[C@H](CC(C)C)N(C)C4=O)cc3)cc2)C(=O)N(C)[C@@H](CC(C)C)C(=O)N(C)[C@@H](CC(C)C)C(=O)N(C)[C@@H](C(C)C)C(=O)N1C
IC50 [1]: 487 nM
inhibition [15]: 30%
IC50 [9]: 358 nM
IC50 [10]: 140 nM
IC50 [3]: 206 nM

SMILES: C/C=C/C[C@@H](C)[C@@H](O)[C@H]1C(=O)N[C@@H](CC)C(=O)N(C)CC(=O)N(C)[C@@H](CC(C)C)C(=O)N[C@@H](C(C)C)C(=O)N(C)[C@@H](CC(C)C)C(=O)N[C@@H](C)C(=O)N[C@H](COCC(=O)Nc2ccc(/N=N\c3ccc(NC(=O)CCCC[C@@H]4SC[C@@H]5NC(=O)N[C@@H]54)cc3)cc2)C(=O)N(C)[C@@H](CC(C)C)C(=O)N(C)[C@@H](CC(C)C)C(=O)N(C)[C@@H](C(C)C)C(=O)N1C
inhibition [14]: Active
inhibition [17]: Active
IC50 [18]: 950 nM
